Test results reported in ChEMBL document CHEMBL1821694, “Design and synthesis of novel amide AKT1 inhibitors with selectivity over CDK2” (Bioorg Med Chem Lett, 2011).

Tests used:
[1] = molecular target: Cyclin-dependent kinase 2 (Homo sapiens, UniProt P24941); test: Inhibition of CDK2
[2] = molecular target: T1, RAC-alpha serine/threonine-protein kinase (Homo sapiens, UniProt P31749); test: Inhibition of AKT1
[3] = Inhibition of PKA
[4] = Clearance in rat; format: ADME, organism-based; settings: in vivo
[5] = Metabolic stability in human liver microsomes assessed as compound turnover; format: ADME, Microsome; settings: read-out: Activity
Liver microsomes = test: Metabolic stability in rat liver microsome; format: ADME
[6] = molecular target: T1, RAC-alpha serine/threonine-protein kinase; test: Inhibition of AKT1-mediated PRAS40 phosphorylation in human U87MG cells after 1 hr in presence of 5% FBS by ELISA assay; format: cell-based, U-87MG ATCC
Summary of the method: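 U87MG cells kept in medium with 5% FBS; inhibitor added as threefold serial dilutions, 1 h incubation at 37 °C, then phospho-PRAS40 measured. Values are means ± SD, n ≥ 3.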

T1 sequence (P31749 whole entry): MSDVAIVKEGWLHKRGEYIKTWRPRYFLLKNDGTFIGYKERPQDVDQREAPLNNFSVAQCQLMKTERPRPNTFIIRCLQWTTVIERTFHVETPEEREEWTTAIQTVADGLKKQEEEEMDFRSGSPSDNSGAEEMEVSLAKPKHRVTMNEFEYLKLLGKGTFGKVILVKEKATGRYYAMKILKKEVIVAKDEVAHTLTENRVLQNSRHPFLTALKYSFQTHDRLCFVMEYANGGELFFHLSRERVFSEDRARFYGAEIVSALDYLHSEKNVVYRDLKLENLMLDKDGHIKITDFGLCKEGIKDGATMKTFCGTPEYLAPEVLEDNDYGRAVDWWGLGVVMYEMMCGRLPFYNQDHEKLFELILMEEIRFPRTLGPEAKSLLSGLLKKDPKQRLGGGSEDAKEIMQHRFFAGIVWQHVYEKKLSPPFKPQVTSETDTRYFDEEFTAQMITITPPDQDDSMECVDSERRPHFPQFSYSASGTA

Row | SMILES | IC50 [1] | IC50 [2] | IC50 [3] | clearance [4] | metabolised [5] | Stability (Liver microsomes) | IC50 [6]
1 | O=C(NC(c1cnc(Cl)c(Cl)c1)C1CCNCC1)c1ccc2cnccc2c1 (racemic) | > 25000 nM | 140 nM | 230 nM |  |  |  | 
2 | O=C(NC(c1ccc(Cl)cc1)C1CCNCC1)c1ccc2cnccc2c1 (racemic) | > 25000 nM | 190 nM | 130 nM |  |  |  | 
3 | CC(C)CN1CCC([C@@H](NC(=O)c2ccc3cnccc3c2)c2ccc(Cl)c(Cl)c2)CC1 | > 25000 nM | 2140 nM | 2010 nM |  |  |  | 
4 | O=C(NC(c1ccc(Cl)c(F)c1)C1CCNCC1)c1ccc2cnccc2c1 (racemic) | > 25000 nM | 40 nM |  |  |  |  | 
5 | O=C(NC(c1ccc(Cl)c(-c2ccccc2)c1)C1CCNCC1)c1ccc2cnccc2c1 (racemic) | > 25000 nM | 200 nM | 220 nM |  |  |  | 
6 | O=C(N[C@@H](c1ccc(Cl)c(Cl)c1)C1CCN(Cc2ccc(C(F)(F)F)cc2)CC1)c1ccc2cnccc2c1 | > 25000 nM | 2300 nM | 980 nM |  |  |  | 
7 | O=C(NC(c1ccc(F)c(F)c1)C1CCNCC1)c1ccc2cnccc2c1 (racemic) | > 25000 nM | 2680 nM | 160 nM |  |  |  | 
8 | O=C(NC(c1ccc(Cl)c(Cl)c1)C1CCNCC1)c1ccc2[nH]ncc2c1 (racemic) |  | 250 nM | 290 nM |  |  |  | 
9 | O=C(NC(c1ccc(Cl)c(Cl)c1)C1CCNCC1)c1ccc2cnc(F)cc2c1 (racemic) | > 25000 nM | 20 nM | 90 nM | 58.3 mL/min/kg | 10% | 15.9% | 390 nM
10 | N[C@H](CNC(=O)c1ccc2cnccc2c1)Cc1ccc(C(F)(F)F)cc1 | > 25000 nM | 3380 nM | 1560 nM |  |  |  | 
11 | O=C(NC(c1nccs1)C1CCNCC1)c1ccc2cnccc2c1 (racemic) | > 25000 nM | 1570 nM | 1070 nM |  |  |  | 
12 | O=C(NC(c1ccc(Cl)c(Cl)c1)C1CCCCC1)c1ccc2cnccc2c1 (racemic) | > 25000 nM | 5800 nM | > 25000 nM |  |  |  | 
13 | O=C(NC(c1ccc(Cl)c(Cl)c1)C1CCCNC1)c1ccc2cnccc2c1 (stereo not drawn) | 21000 nM | 20 nM |  |  |  |  | 
14 | COc1cc2cnccc2cc1C(=O)NC(c1ccc(Cl)c(Cl)c1)C1CCNCC1 (racemic) |  | 39 nM | 30 nM |  |  |  | 
15 | N#Cc1cc(C(NC(=O)c2ccc3cnccc3c2)C2CCNCC2)ccc1Cl (racemic) | > 25000 nM | 80 nM | 160 nM |  |  |  | 
16 | O=C(NC(c1cccc(Cl)c1Cl)C1CCNCC1)c1ccc2cnccc2c1 (racemic) | > 25000 nM | 120 nM | 100 nM |  |  |  | 
17 | COc1ccc(-c2cc3cnccc3cc2C(=O)NC(c2ccc(Cl)c(Cl)c2)C2CCNCC2)cc1 (racemic) |  | 6850 nM | 670 nM |  |  |  | 
18 | O=C1Cc2cc(C(=O)NC(c3ccc(Cl)c(Cl)c3)C3CCNCC3)ccc2N1 (racemic) |  | 350 nM | 1150 nM |  |  |  | 

Row | SMILES | IC50 [1] | IC50 [2] | IC50 [3] | clearance [4] | metabolised [5] | Stability (Liver microsomes) | IC50 [6]
19 | O=C(N[C@@H](c1ccc(Cl)c(Cl)c1)C1CNC1)c1ccc2cnccc2c1 | 690 nM | 7 nM | 10 nM | 173 mL/min/kg | 10.9% | 33.4% | 240 nM
20 | O=C(N[C@H](c1ccc(Cl)c(Cl)c1)C1CNC1)c1ccc2cnccc2c1 | 9800 nM | 110 nM | 30 nM |  |  |  | 
21 | O=C(NC(c1cccc(Cl)c1)C1CCNCC1)c1ccc2cnccc2c1 (racemic) | > 25000 nM | 70 nM | 30 nM |  |  |  | 
22 | O=C(NC(c1cncnc1)c1ccc(Cl)c(Cl)c1)c1ccc2cnccc2c1 (racemic) | > 25000 nM | 12700 nM | 3410 nM |  |  |  | 
23 | O=C(NC(c1ccc(Cl)c(Cl)c1)C1CCNCC1)c1ccc2cnncc2c1 (single isomer, unassigned) |  | 330 nM | 850 nM |  |  |  | 
24 | O=C(NC(c1ccc(Cl)c(Cl)c1)C1CCNCC1)c1ccc2cnccc2c1 (racemic) | > 25000 nM | 40 nM | 50 nM |  |  |  | 
25 | O=C(NC(c1ccc(Cl)c(Cl)c1)C1CCNCC1)c1ccc2cnc(Cl)cc2c1 (racemic) |  | 140 nM |  |  |  |  | 
26 | O=C(NC(c1ccc(Cl)c(Cl)c1)C1CCNCC1)c1ccc2[nH]c(=O)oc2c1 (racemic) |  | 460 nM | 13700 nM |  |  |  | 
27 | O=C(N[C@@H](c1ccc(Cl)c(Cl)c1)C1CCN(Cc2ccccc2)CC1)c1ccc2cnccc2c1 | > 25000 nM | 240 nM | 390 nM |  |  |  | 
28 | O=C(NC(c1ccc(Cl)c(Cl)c1)C1CCNC1)c1ccc2cnccc2c1 (mixture of isomers) | > 25000 nM | 30 nM | 10 nM |  |  |  | 
29 | O=C(NC(c1ccc2ccccc2c1)C1CCNCC1)c1ccc2cnccc2c1 (racemic) | > 25000 nM | 400 nM | 260 nM |  |  |  | 
30 | O=C(NC(c1ccncc1)c1ccc(Cl)c(Cl)c1)c1ccc2cnccc2c1 (racemic) | > 25000 nM | 20400 nM | > 25000 nM |  |  |  | 
31 | N[C@H](CNc1nnc(-c2ccc3c(c2)CC(=O)N3)s1)Cc1ccc(C(F)(F)F)cc1 | 190 nM | 20 nM | 170 nM |  |  |  | 300 nM
32 | O=C(NC(c1ccccc1)C1CCNCC1)c1ccc2cnccc2c1 (racemic) | 19700 nM | 850 nM | 250 nM |  |  |  | 
33 | CN1CC([C@@H](NC(=O)c2ccc3cnccc3c2)c2ccc(Cl)c(Cl)c2)C1 | 360 nM | 7 nM | 10 nM |  |  |  | 
34 | N[C@H](CNc1nnc(-c2ccc3cnccc3c2)s1)Cc1ccc(C(F)(F)F)cc1 | 50 nM |  | 6 nM |  |  |  | 
35 | COc1ccc(C(NC(=O)c2ccc3cnccc3c2)C2CCNCC2)cc1F (racemic) | > 25000 nM | 1510 nM | 130 nM |  |  |  | 
